Experimental data taken from paper PMC4180501 (Biochimica et biophysica acta, 2012).
Positions count from the first letter of the chain named.

How the values were obtained:
GK- W257 (W99R/W167F) [1] = molecular target: T1, GK- W257 (W99R/W167F) (Homo sapiens, UniProt P35557, W167F/W99R); assay: DSC thermal denaturation; settings: W-257 in buffer, 300 mM D-glucose
T1 sequence (P35557 1-465 W99R/W167F): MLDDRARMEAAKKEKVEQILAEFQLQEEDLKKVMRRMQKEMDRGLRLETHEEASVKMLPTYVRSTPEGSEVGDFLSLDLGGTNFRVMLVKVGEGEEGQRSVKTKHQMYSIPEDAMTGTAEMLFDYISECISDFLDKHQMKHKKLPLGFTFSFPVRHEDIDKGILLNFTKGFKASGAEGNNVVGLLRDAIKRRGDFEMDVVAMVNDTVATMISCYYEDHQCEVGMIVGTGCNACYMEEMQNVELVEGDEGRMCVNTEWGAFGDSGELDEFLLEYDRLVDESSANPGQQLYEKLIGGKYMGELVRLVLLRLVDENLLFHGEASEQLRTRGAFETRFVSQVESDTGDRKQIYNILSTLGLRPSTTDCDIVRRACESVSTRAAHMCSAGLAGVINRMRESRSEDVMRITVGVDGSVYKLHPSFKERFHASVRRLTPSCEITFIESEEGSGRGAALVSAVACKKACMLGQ
How it was run: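 Samples were degassed and scanned by DSC at 0.25 degree/min against a reference holding everything except protein. Tm and calorimetric ΔH were taken by integrating the Cp-vs-temperature thermogram; Cpm is the apparent heat capacity at the maximum.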

GK-W167 (W99R/W257F) = molecular target: T2, GK-W167 (W99R/W257F) (Homo sapiens, UniProt P35557, W257F/W99R); assay: NADP+-coupled spectrophotometric kinetic assay; format: biochemical; settings: W-167, no GKA
T2 sequence (P35557 1-465 W99R/W257F): T1 sequence (P35557 1-465 W99R/W167F) with F167W, W257F
How it was run: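 Recombinant human β-cell glucokinase single-Trp variant, expressed in E. coli as a GST fusion and sequence-verified. Catalytic parameters came from an NADP+-coupled spectrophotometric assay run with or without 30% glycerol. Hill coefficient and glucose S0.5 were obtained by fitting v/Vmax = [glucose]^H/(K′+[glucose]^H), with […].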

GK-WT [2] = molecular target: T3, GK-WT (Homo sapiens, UniProt P35557); assay: D-glucose binding by tryptophan fluorescence titration; settings: for ΔG of glucose binding / ΔH of glucose binding / ΔS of glucose binding: pure wild type GK, 25 °C, pH 7.3, Vant Hoff plot
T3 sequence (P35557 1-465): T1 sequence (P35557 1-465 W99R/W167F) with R99W, F167W

GK- W257 (W99R/W167F) [3] = molecular target: T1, GK- W257 (W99R/W167F); assay: as above; settings: W-257, no GKA
GK-WT [4] = molecular target: T3, GK-WT; assay: NADP+-coupled spectrophotometric kinetic assay; format: biochemical; settings: GK-WT, no GKA

OC[C@H]1OC(O)[C@H](O)[C@@H](O)[C@@H]1O (stereo partly drawn) [D-glucose]
Cp^m (GK- W257 (W99R/W167F) [1]): 122.6 kJ/mol/°C
ΔH thermal denaturation (GK- W257 (W99R/W167F) [1]): 158 kcal/mol
Tm (GK- W257 (W99R/W167F) [1]; DSC): 51.2 °C
Glucose S0.5 (GK-W167 (W99R/W257F); 30% glycerol): 0.82 mM
kcat (GK-W167 (W99R/W257F); 30% glycerol): 26.2 s⁻¹
nH (Hill coefficient towards glucose) (GK-W167 (W99R/W257F); 30% glycerol): 1.32
Glucose S0.5 (GK-W167 (W99R/W257F); no glycerol): 2.28 mM
kcat (GK-W167 (W99R/W257F); no glycerol): 69.9 s⁻¹
nH (Hill coefficient towards glucose) (GK-W167 (W99R/W257F); no glycerol): 1.53
Kd (GK-WT [2]; D-glucose binding KD, GK-WT, no GKA, 20% glycerol): 1.8 mM
Kd (GK-WT [2]; D-glucose binding KD, GK-WT, no GKA, no glycerol): 7.4 mM
Kd (GK-WT [2]; glucose KD, 11 °C, absence of glycerol): 13.7 mM
Kd (GK-WT [2]; glucose KD, 45 °C, presence of glycerol): 1.15 mM
ΔG of glucose binding (GK-WT [2]; 20% glycerol): -3.82 kcal/mol
ΔH of glucose binding (GK-WT [2]; 20% glycerol): 4.78 ± 0.72 kcal/mol
ΔS of glucose binding (GK-WT [2]; 20% glycerol): 120+/−9 J/mol*K
ΔG of glucose binding (GK-WT [2]; no glycerol): -3.13 kcal/mol
ΔH of glucose binding (GK-WT [2]; no glycerol): 8.13 ± 0.48 kcal/mol
ΔS of glucose binding (GK-WT [2]; no glycerol): 157+/−4 J/mol*K
Kd (GK- W257 (W99R/W167F) [3]; 20% glycerol): 2.09 mM
Kd (GK- W257 (W99R/W167F) [3]; no glycerol): 11.3 mM
Glucose S0.5 (GK-WT [4]; 30% glycerol): 3.15 mM
nH (Hill coefficient towards glucose) (GK-WT [4]; 30% glycerol): 1.78
Glucose S0.5 (GK-WT [4]; no glycerol): 6.26 mM
nH (Hill coefficient towards glucose) (GK-WT [4]; no glycerol): 1.69
